Three compounds from ChEMBL document CHEMBL1828592, “Synthesis and anti-microbial activity of some 1- substituted amino-4,6-dimethyl-2-oxo-pyridine-3-carbonitrile derivatives” (2011) can be followed below.

Common to all, as to assay type: functional
In experiment [1] the test system is Candida albicans. Description: Antifungal activity against Candida albicans RCMB 005002 at 30 ug/ml after 3 to 4 days by agar well diffusion method. The settings on record: read-out: IZ. The method in brief:
(§1)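 Reference antifungal tested at 30 μg/mL, 100 μL per well, on Sabouraud dextrose agar spread with 0.1 mL of a fungal culture at about 10^5 CFU/mL. Wells were bottom-sealed with 0.8% soft agar. Incubated 30 °C, 3–4 days. Inhibition zone (mm) measured three times by caliper and averaged; mean ± SD.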

Experiment [2] relates to Geotrichum candidum. The experiment can be described thus: Antifungal activity against Geotrichum candidum RCMB 052006 at 30 ug/ml after 3 to 4 days by agar well diffusion method. The settings on record: read-out: IZ. The method in brief: as §1
In general terms: In agar diffusion tests the substance spreads into inoculated agar from a disc or well.

The test system of experiment [3] is Aspergillus fumigatus. Description: Antifungal activity against Aspergillus fumigatus RCMB 002003 at 30 ug/ml after 3 to 4 days by agar well diffusion method. The settings on record: read-out: IZ. The gist of the method: as §1
For experiment [4], the system named is Syncephalastrum racemosum. Description: Antifungal activity against Syncephalastrum racemosum RCMB 005003 at 30 ug/ml after 3 to 4 days by agar well diffusion method. The settings on record: read-out: IZ. The method in brief:
as §1

The test system of experiment [5] is Bacillus subtilis. The experiment can be described thus: Antibacterial activity against Bacillus subtilis RCMB 000107 at 30 ug/ml after 24 hrs by diffusion agar technique. The settings on record: RCMB 000107, 24 h, read-out: IZ. The gist of the method: (§2)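 Reference antibiotic tested at 30 μg/mL, 100 μL per 6 mm well in agar diffusion on nutrient agar (pH 7.0) seeded with approx. 10^4–10^6 CFU/mL bacteria. Incubated 37 °C for 24 h. Inhibition zone beyond well diameter (mm) read by caliper in triplicate and averaged; mean ± SD.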

The subject of experiment [6] is Pseudomonas aeruginosa. The experiment can be described thus: Antibacterial activity against Pseudomonas aeruginosa RCMB 000102 at 30 ug/ml after 24 hrs by diffusion agar technique. The settings on record: RCMB 000102, 24 h, read-out: IZ. The gist of the method: as §2
The subject of experiment [7] is Staphylococcus aureus. Description: Antibacterial activity against Staphylococcus aureus RCMB 000106 at 30 ug/ml after 24 hrs by diffusion agar technique. The settings on record: RCMB 000106, 24 h, read-out: IZ. The gist of the method: as §2
In experiment [8] the test system is Escherichia coli. The experiment can be described thus: Antibacterial activity against Escherichia coli RCMB 000103 at 30 ug/ml after 24 hrs by diffusion agar technique. The settings on record: RCMB 000103, 24 h, read-out: IZ. The method in brief:
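Agar well diffusion on nutrient agar (pH 7.0) spread with centrifuged bacterial pellets from a 24 h culture, about 10^4–10^6 CFU/mL. Wells receive 100 µL of sample in DMSO: tested samples at 10 mg/mL, standard antibiotic at 30 μg/mL, DMSO as control. Incubation is 37 °C for 24 h. Inhibition zone in mm beyond the 6 mm well is measured three times by caliper and averaged. Three runs, mean ± SD.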

For `Clc1ccccc1C(c1ccccc1)(c1ccccc1)n1ccnc1` [CLOTRIMAZOLE], the zone of inhibition at 30 µg/mL was 18 mm in experiment [1], 23 mm in experiment [2], 26 mm in experiment [3] and 20 mm in experiment [4].
Take `CC1(C)S[C@@H]2[C@H](NC(=O)Cc3ccccc3)C(=O)N2[C@H]1C(=O)O` [PENICILLIN G]: the zone of inhibition at 30 µg/mL in experiment [5] was 32.6 mm; in experiment [6] it was 28.3 mm; in experiment [7], 29.5 mm; in experiment [8], 33.6 mm.
Turning to `CCC(C)n1ncn(-c2ccc(N3CCN(c4ccc(OCC5COC(Cn6cncn6)(c6ccc(Cl)cc6Cl)O5)cc4)CC3)cc2)c1=O` (configuration not stated) [ITRACONAZOLE], the zone of inhibition at 30 µg/mL in experiment [1] came to 26 mm; in experiment [2] it was 27 mm; in experiment [3] it was 28 mm; in experiment [4], 22 mm.
